Only some compounds are listed: those with a hit (about 6.7% of all), similar ones and a draw of the others.
NR3A LBD binder – binders of NR3A ligand-binding domain, primary screen, biophysical, differential scanning fluorimetry, uHTS; Glutamate receptor ionotropic, NMDA 3A (GRIN3A) ligand-binding domain; Tm shift relative to glycine control, % at 25 µM; hit rate 2.5% among 340,000; NR3A LBD differential scanning fluorimetry, Tm shift; 0% = protein alone, 100% = glycine-bound protein;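 active means melting temperature shift of at least 10% of the positive control shift, at one fixed dose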
Beta cell apopt – inhibitors of cytokine-induced beta cell apoptosis, primary screen, luminescence. protection from apoptosis, % (no concentration beside the values). INS-1E cytokine-induced death, ATP luminescence, 48 h; percent of positive-control rescue, neutral wells zero. AID 435005, 2010. hit rate 0.8% among 300,000;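 active means Every replicate reaches about 75%, or at least half do and their mean reaches it too, limit read from the data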;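 further: 0% = cytokine-treated negative control wells and 100% = positive control rescue; higher means more ATP so stronger rescue from cytokine killing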
CSC inhib – cancer stem cell viability inhibitors, primary screen, luminescence; cancer stem cell-like cells viability; inhibition, % at 7.5 µM; AID 2717, 2010; hit rate 1.1% among 300,000; in the data active means inhibition above about 75%; tested in HMLE shEcad cells
T cruzi repl – inhibitors of intracellular T. cruzi growth, primary screen, luminescence, NIH3T3 host cells | T. cruzi beta-gal in NIH3T3, 90 h | inhibition, % (no concentration beside the values) | hit rate 1.4% among 300,000 | AID 1885, 2009;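 active means mean inhibition across valid replicates above about 55%, limit read from the data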;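 further: signal also drops with host cell toxicity which is not excluded here; 0% = plate median of DMSO wells and 100% = zero luminescence signal; higher percent means less beta-gal luminescence so fewer parasites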
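System: mouse NIH/3T3 fibroblasts infected with β-gal-expressing T. cruzi Tulahuen C4 / Input: NIH/3T3 cells, 5,000 per well / Buffer or medium: Low-serum DMEM with 2% FBS / Probe or stimulus: 5000 reporter trypomastigotes per well / Schedule: ≥90 h infection period, 3 h prior cell attachment / Measured by: GalScreen luminescence, 60 min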
PREPL inhibitor – PREPL enzyme inhibitors, primary screen, biochemical, fluorescence polarization; inhibition, % at 5.96 µM; hit rate 0.68% among 320,000; AID 2751, 2010; recombinant PREPL, fluorescence polarization activity-based probe; in the data active means inhibition above about 43%;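 further: 0% = enzyme with DMSO and 100% = wells lacking enzyme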
Target sequence (Q4J6C6 whole entry, looked up): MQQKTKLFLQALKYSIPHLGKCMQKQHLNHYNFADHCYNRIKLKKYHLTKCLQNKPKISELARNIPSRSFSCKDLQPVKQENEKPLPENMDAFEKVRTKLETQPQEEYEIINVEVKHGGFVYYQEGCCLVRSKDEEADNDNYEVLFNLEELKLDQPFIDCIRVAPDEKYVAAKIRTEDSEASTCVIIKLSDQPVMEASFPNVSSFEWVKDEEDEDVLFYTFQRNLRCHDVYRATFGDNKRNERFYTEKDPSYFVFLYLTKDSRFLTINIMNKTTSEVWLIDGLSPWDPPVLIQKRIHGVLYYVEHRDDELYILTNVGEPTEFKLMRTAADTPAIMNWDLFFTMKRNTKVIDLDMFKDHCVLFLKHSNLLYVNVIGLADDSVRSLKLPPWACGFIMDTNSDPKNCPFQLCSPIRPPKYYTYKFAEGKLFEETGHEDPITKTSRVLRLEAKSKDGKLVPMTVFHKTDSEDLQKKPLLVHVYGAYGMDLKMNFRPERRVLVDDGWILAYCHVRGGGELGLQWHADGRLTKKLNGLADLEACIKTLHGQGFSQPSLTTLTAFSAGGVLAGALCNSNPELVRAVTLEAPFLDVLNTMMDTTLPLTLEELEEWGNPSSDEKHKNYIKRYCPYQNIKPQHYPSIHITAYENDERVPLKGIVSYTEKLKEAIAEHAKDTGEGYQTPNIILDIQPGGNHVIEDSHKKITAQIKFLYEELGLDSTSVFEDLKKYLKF
CHOP inh – inhibitors of CHOP promoter induction, primary screen, cell-based, unfolded protein response, luciferase reporter | hit rate 3.8% among 220,000 | inhibition, % at 10 µM | CHO-K1 CHOP-promoter luciferase, tunicamycin-induced, 15-18 h | AID 2732, 2010;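 active means compounds that reduced the stress-induced luciferase reporter signal by more than about 70% of percent inhibition, limit read from the data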;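 further: 0% = tunicamycin plus vehicle and 100% = wells without tunicamycin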
The depositor's hits bear a star; nt = no result shown; ! = a repeat was not active.

SMILES | NR3A LBD binder | Beta cell apopt | CSC inhib | T cruzi repl | PREPL inhibitor | CHOP inh
COC(=O)C1=C(c2ccc(C(C)=O)cc2)C[C@@H]2CC[C@H]1N2C(=O)N1CCCCC1 | -2 | -4 | 5 | nt | 12 | nt
CC(=O)O[C@@]12CO[C@@H]1C[C@H](O)[C@@]1(C)C(=O)[C@H](O)C3=C(C)[C@@H](OC(=O)[C@H](O)[C@@H](NC(=O)c4ccccc4)c4ccccc4)C[C@@](O)([C@@H](OC(=O)c4ccccc4)C12)C3(C)C (stereo not given in full) | -2 | 11 | 60 | 55* | 6 | nt
COc1ccc(C(=O)C2CCCN(C3CSCCSC3)C2)c(OC)c1 (stereo not given) | 0 | 3 | 78* | 12 | -12 | 20
CCOC(=O)C(=CNc1ccc(C(O)(C(=O)OCC)C(F)(F)F)cc1C)C(=O)OCC (stereo not given) | -3 | 97* | 11 | 17 | -1 | 90*
COC(=O)C1=C(c2ccc(S(C)(=O)=O)cc2)C[C@@H]2CC[C@H]1N2C(=O)NCc1ccc(C(F)(F)F)cc1 | 2 | -6 | 9 | 4 | 17 | nt
CC1=CC(C)CC(C)OC(=O)CC(c2ccc(O)cc2)NC(=O)C(Cc2c(Br)[nH]c3ccccc23)N(C)C(=O)C(C)NC(=O)C(C)C1 (stereo not given) | -4 | nt | nt | nt | nt | nt
O=C(O)[C@@H]1CCN1 | nt | nt | nt | nt | nt | 6
C/C(=N\N1CCCCCC1)c1c(O)n(-c2ccc(C)cc2)c(=O)[nH]c1=O | -2 | 2 | 13 | 0 | 1 | 1
CC1(C)CSC(=NCc2ccccc2)N1 | 0 | -6 | 7 | -6 | -2 | 18
O=C(CN1CC=C(c2ccccc2)CC1)NC(=O)NCc1ccco1 | 1 | 2 | 3 | 4 | 5 | 76*
CSc1ccc(C(=O)C2CCCN(Cc3cccnc3)C2)cc1 (stereo not given) | 2 | 2 | -2 | 4 | 6 | 14
O=C(O)c1ccc(-[n+]2c(-c3ccccc3)cc(-c3ccccc3)cc2-c2ccccc2)cc1 | -3 | 1 | -4 | 2 | 7 | nt
COc1cccc(-c2sc3ccccc3c2-c2ccc(OCCN3CCOCC3)cc2)c1 | 15* | -10 | 104* | nt | 0 | nt
C=C(C)[C@H]1Cc2c(ccc3c2O[C@@H]2COc4cc(OC)c(OC)cc4[C@@H]2C3=O)O1 | nt | nt | nt | nt | nt | 27
Cc1cccc(N2CCN(Cc3ccc4c(c3)OCO4)CC2)c1C | -1 | -9 | 27 | -3 | 4 | nt
CSc1ccc(C(=O)C2CCCN(Cc3cc4ccccc4[nH]3)C2)cc1 (stereo not given) | -7 | 4 | -1 | 34 | -27 | 70*
CN1CCN(c2ccc(S(=O)(=O)C(F)(F)F)cc2[N+](=O)[O-])CC1 | 15* | -3 | 0 | 25 | 11 | 11
CN1CCN(C(=O)COc2ccc(S(=O)(=O)Nc3ccc(F)cc3)cc2)CC1 | 0 | -8 | 36 | 66* | -3 | nt
O=C(Nc1ccc(F)cc1)c1c(O)c2c(n(Cc3ccccc3)c1=O)CCCC2 | 11* | 9 | 14 | 15 | -7 | -21
Oc1c(Cl)cccc1Cc1cc(Cl)cc(Cl)c1O | 12* | nt | nt | nt | nt | nt
CCN1CCN(S(=O)(=O)c2ccc(Cl)c(C(=O)Nc3ccc(C(=O)N(CC)CC)cc3)c2)CC1 | 2 | 8 | -7 | -15 | 9 | nt
C=C1C(=O)O[C@@H]2C[C@@H](C)[C@@H]3C=CC(=O)[C@@]3(C)[C@@H](OC(=O)CC(=O)O[C@H]3[C@@H]4C(=C)C(=O)O[C@@H]4C[C@@H](C)[C@@H]4C=CC(=O)[C@]43C)[C@H]12 | -2 | 132* | 122* | 51 | 4 | 108*
CON(C)C(=O)Nc1ccc(Cl)cc1 | 1 | -2 | -9 | -17 | 2 | 16
O=C(Nc1ccc(Cl)cc1)O/N=C(\c1ccccc1)c1ccccn1 | 11* | 0 | 4 | -10 | 11 | -2
C=CCN(CC=C)Cc1c[nH]c2ccccc12 | -2 | 107* | -13 | -32 | 12 | -44
SMILES | NR3A LBD binder | Beta cell apopt | CSC inhib | T cruzi repl | PREPL inhibitor | CHOP inh
CC[C@@H](CO)NC(=O)[C@@H]1C=C2c3cccc4c3c(cn4C)C[C@H]2N(C)C1 | 1 | 7 | -8 | 7 | 54*! | -2
CC(=O)C1CCC2C3CCC4CC(O)CCC4(C)C3CCC12C (stereo not given) | 14* | -1 | -13 | -6 | -42 | nt
CC(=O)OCC1=C(C(=O)[O-])N2C(=O)[C@@H](NC(=O)CCC[C@@H](N)C(=O)[O-])[C@H]2SC1.[Zn+2] | nt | nt | nt | nt | nt | -15
NNC(N)=O | -2 | 8 | -11 | nt | -2 | -13
COc1ccc2c(c1OC)CN1CCc3cc4c(cc3C1C2)OCO4 (stereo not given) | -1 | 46 | -4 | 58* | 10 | nt
Cc1sc2c(c1C)C(c1cccs1)=NCC(=O)N2CC(=O)NCc1cccs1 | -3 | 4 | -29 | -12 | -10 | 25
Nc1c(C(=O)NC2CCCC2)c2nc3ccccc3nc2n1CC1CCCO1 (stereo not given) | -9 | -12 | 16 | 13 | 11 | 76*
O=C(COc1ccc(Br)cc1)N1CCN(C2CCCC2)CC1 | 1 | 7 | -9 | 13 | 12 | -26
O=[N+]([O-])c1ccc(O)c([N+](=O)[O-])c1 | 18* | 7 | 5 | 4 | 4 | nt
c1ccc2c(CN3CCCCC3)c[nH]c2c1 | -1 | -9 | 4 | -5 | 8 | -20
O=C(COc1ccc(Br)cc1)N1CCN(Cc2c[nH]c3ccccc23)CC1 | -10 | 106* | 7 | 24 | 8 | -177
CC12CCC3C(CCC4CC(=O)C(C(O)C(F)(F)F)CC43C)C1CCC2O (stereo not given) | -1 | nt | nt | nt | nt | nt
Cc1cc(C)cc(N2C(=O)NC(=O)/C(=C/c3cccn3-c3ccc(Cl)cc3)C2=O)c1 | 0 | -7 | 75* | -21 | -4 | -88
Cc1cc(C=C2C(=O)NC(=O)NC2=O)c(C)n1-c1cccnc1 | 0 | -1 | -9 | 0 | -6 | 3
CC1(c2ccc(Cl)cc2Cl)OCC(Cn2cncn2)O1 (stereo not given) | -1 | 5 | -13 | -26 | -12 | 22
Cc1ccc(-c2cc(-c3ccccc3)cc(-c3ccccc3)[n+]2-c2ccc(C(=O)O)cc2)cc1 | 1 | -8 | 1 | -9 | 16 | nt
CN1CC=C(/C=C/c2ccc(-c3ccccc3)cc2)CC1 | -3 | 71 | 63 | 70* | 8 | nt
Cc1ccc(C2C(=O)NC(=O)NC2=O)cc1 | 1 | -1 | -3 | -13 | 3 | nt
C=CCC1(CN2CCCCCC2=O)C(=O)NC(=O)NC1=O | -1 | -2 | -9 | -32 | 7 | -5
NC1CC1c1ccccc1 (stereo not given) | nt | nt | nt | nt | nt | 0
COc1ccccc1CN1CCCC(C(=O)c2ccccc2SC)C1 (stereo not given) | 1 | 1 | -9 | 60* | -10 | 34
COC(=O)C1=C(c2ccc(Cl)c(C(F)(F)F)c2)C[C@@H]2CC[C@H]1N2C(=O)NC1CCCCC1 | -1 | 4 | 28 | nt | 6 | nt
